Experiment [1] has as its target T1, Neprilysin (Rattus norvegicus, UniProt P07861).
T1 sequence (P07861 whole entry): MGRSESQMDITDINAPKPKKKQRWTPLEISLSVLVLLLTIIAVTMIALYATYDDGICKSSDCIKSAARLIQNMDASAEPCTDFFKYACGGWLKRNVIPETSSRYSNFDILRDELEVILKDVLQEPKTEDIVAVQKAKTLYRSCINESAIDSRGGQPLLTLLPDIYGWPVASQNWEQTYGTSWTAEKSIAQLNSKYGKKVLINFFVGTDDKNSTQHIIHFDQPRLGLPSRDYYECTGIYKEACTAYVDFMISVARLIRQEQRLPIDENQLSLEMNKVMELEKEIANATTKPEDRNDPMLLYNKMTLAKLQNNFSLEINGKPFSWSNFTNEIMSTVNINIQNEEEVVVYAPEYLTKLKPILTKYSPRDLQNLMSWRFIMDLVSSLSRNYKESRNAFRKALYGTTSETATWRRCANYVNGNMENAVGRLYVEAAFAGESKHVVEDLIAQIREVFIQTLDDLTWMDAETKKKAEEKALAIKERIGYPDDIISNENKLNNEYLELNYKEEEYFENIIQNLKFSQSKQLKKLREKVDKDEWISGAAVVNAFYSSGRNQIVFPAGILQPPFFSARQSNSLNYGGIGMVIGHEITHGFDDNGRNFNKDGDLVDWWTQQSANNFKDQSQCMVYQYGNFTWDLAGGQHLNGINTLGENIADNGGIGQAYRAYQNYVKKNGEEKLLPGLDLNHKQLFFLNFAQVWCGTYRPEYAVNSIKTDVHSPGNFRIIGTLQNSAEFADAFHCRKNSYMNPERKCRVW
The experiment is described as follows: In vitro inhibition of rat neutral endopeptidase by using GAAP as substrate. The procedure, abridged: (§1)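 Enzyme source was rat kidney cortex membranes (male Sprague-Dawley), 4.0 μg protein, plus 2.5 μg aminopeptidase M, in 50 mM Tris-HCl pH 7.4. Preincubated with inhibitor 10 min at 25 °C, then GAAP added (final 500 μM) for 25 min at 25 °C. Stopped with fast garnet, colour developed 30 min, OD read at 540 nm. Run in duplicate.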

In experiment [2] the target is T2, Neprilysin (Rattus norvegicus) (UniProt P07861).
T2 sequence (whole entry): T1 sequence (P07861 whole entry)
The experiment is described as follows: The compound was tested in vitro for inhibition of Neutral endopeptidase by using GAAP as substrate. Particulars: concentration not given here. A digest of the protocol:
as §1

The target in experiment [3] is T1, Neprilysin. Put plainly: The compound was tested in vitro for inhibition of Neutral endopeptidase by using ANF(atrial natriuretic factor) as substrate. A digest of the protocol: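 NEP (5.0 μg) preincubated 10 min with inhibitor in 50 mM Tris-HCl pH 7.4. Reaction started with r-ANF (final 20 μM) and run 10 min at 37 °C, then stopped with 0.6% TFA. Substrate loss measured by 3 min isocratic RP-HPLC on a C4 cartridge. Run in duplicate.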

Experiment [4] deals with T1, Neprilysin. The experiment is described as follows: The compound was tested in vitro for inhibition of Neutral endopeptidase by using Leu enkephalin as substrate. The procedure, abridged:
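NEP (30 ng) preincubated 10 min with inhibitor in 50 mM Tris-HCl pH 7.4. Substrate disappearance followed by 6 min isocratic RP-HPLC on a C4 column. Duplicates.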

Experiment [5] deals with T1, Neprilysin. Put plainly: The compound was tested for inhibition of Neutral endopeptidase by using GAAP as substrate. The procedure, abridged:
as §1

With `CO[C@H](C[C@@H](Cc1ccc(-c2ccccc2)cc1)NC(=O)CCCC(=O)O)C(=O)O`, 49 nM corresponded to half-maximal inhibition on Neprilysin [1] (IC50). This lies in the double-digit nanomolar range.
As for `CC(C)c1ccc(CC(CC(Cc2ccc(C(C)C)cc2)C(=O)NCCC(=O)O)C(=O)O)cc1` (stereo not drawn), the IC50 (commonly the concentration needed to halve the response being measured) at Neprilysin [1] was 489 nM.
`O=C(O)CCNC(=O)[C@H](Cc1ccc(-c2ccccc2)cc1)C[C@@H](Cc1ccc(-c2nccs2)cc1)C(=O)O` displayed an IC50 at Neprilysin [1] of 19 nM. Against the preceding compound, the IC50 is about 26-fold lower.
At Neprilysin [1], `Cc1ccc([C@H](C[C@@H](Cc2ccc(-c3ccccc3)cc2)C(=O)NCCC(=O)O)C(=O)O)cc1` had an IC50 of 54 nM. Against the preceding compound, the IC50 is about 2.8-fold higher.
Same read-out and setting: to `CCCC[C@H](C[C@@H](Cc1ccc(-c2ccccc2)cc1)C(=O)NCC(O)C(=O)O)C(=O)O` (stereo partly drawn) belongs 21 nM; to `O=C(O)CCNC(=O)[C@H](Cc1ccc(-c2ccccc2)cc1)C[C@@H](Oc1ccccc1)C(=O)O` (stereo in doubt; 8f), above 1000 nM.
`O=C(O)C1CCC(NC(=O)C(Cc2ccccc2)CC(Cc2ccccc2)C(=O)O)CC1` (stereo not drawn): the inhibition (commonly the share of the control response that was lost under treatment) in experiment [2] is 52%.
For `O=C(O)CCNC(=O)[C@H](Cc1ccc(-c2ccccc2)cc1)NCP(=O)(O)O`, the IC50 against Neprilysin [3] stood at 2 nM; at Neprilysin [4] it was 0.81 nM.
As to `O=C(O)CCNC(=O)C(Cc1ccc(Oc2ccccc2)cc1)CC(Cc1ccc(Oc2ccccc2)cc1)C(=O)O` (stereo not drawn), at Neprilysin [1], half-maximal inhibition (IC50) required 203 nM.
In the case of `COc1ccc(C[C@H](C[C@@H](Cc2ccc(-c3ccccc3)cc2)C(=O)NCCC(=O)O)C(=O)O)cc1OC`, at Neprilysin [1], the IC50 is 54 nM.
`O=C(O)CCNC(=O)C(Cc1ccc(-n2cccc2)cc1)CC(Cc1ccc(-n2cccc2)cc1)C(=O)O` (stereo not drawn) returned an IC50 against Neprilysin [1] of 36 nM.
The same measure, in the same setting: to `O=C(O)CCNC(=O)C(Cc1ccccc1)CC(Cc1ccccc1)C(=O)O` (stereo not drawn) belongs 1200 nM.
With `O=C(O)CCNC(=O)C(Cc1ccc(-c2nccs2)cc1)CC(Cc1ccc(-c2nccs2)cc1)C(=O)O` (stereo not drawn), the IC50 against Neprilysin [1] was above 1000 nM. Also, the inhibition in experiment [2] is 43%.
Take `COc1ccc(C[C@H](C[C@@H](Cc2ccc(-c3ccccc3)cc2)C(=O)NCC(O)C(=O)O)C(=O)O)cc1OC` (stereo partly drawn): the IC50 against Neprilysin [1] turned out to be 11 nM.
For the compound `CO[C@H](C[C@@H](Cc1ccc(-c2ccccc2)cc1)C(=O)NCCC(=O)O)C(=O)O` (stereo in doubt; 8h), the IC50 against Neprilysin [1] was above 1000 nM.
As for `O=C(O)CCNC(=O)C(Cc1ccc(-c2ccccc2)cc1)CC(Cc1ccc(-c2ccccc2)cc1)C(=O)O` (stereo not drawn), the IC50 on Neprilysin [1] amounted to 49 nM.
`O=C(O)CCNC(=O)[C@H](Cc1ccccc1)C[C@@H](Cc1ccccc1)C(=O)O`: the IC50 was found to be 1200 nM on Neprilysin [5] and 9 nM against Neprilysin [4].
In the case of `C[C@H](C[C@@H](Cc1ccc(-c2ccccc2)cc1)NC(=O)CCCC(=O)O)C(=O)O`, the midpoint of inhibition against Neprilysin [1], the IC50, lay at 90 nM. This lies in the double-digit nanomolar range.
On to `O=C(O)C1CCC(NC(=O)C(Cc2ccc(-n3cccc3)cc2)CC(Cc2ccc(-n3cccc3)cc2)C(=O)O)CC1` (stereo not drawn), for which the IC50 on Neprilysin [1] was found to be 515 nM.
On Neprilysin [1], `COCC[C@H](C[C@@H](Cc1ccc(-c2ccccc2)cc1)C(=O)NCCC(=O)O)C(=O)O` came in with an IC50 of 46 nM.
As for `CO[C@H](C[C@@H](Cc1ccc(-c2ccccc2)cc1)C(=O)NCCC(=O)O)C(=O)O` (stereo in doubt; 8g), the IC50 at Neprilysin [1] was 42 nM.
On to `O=C(O)CCNC(=O)[C@H](Cc1ccc(-c2ccccc2)cc1)C[C@@H](Oc1ccccc1)C(=O)O` (stereo in doubt; 8e), for which the IC50 on Neprilysin [1] was found to be 44 nM.
For the compound `O=C(O)CCC(=O)N[C@H](Cc1ccccc1)C[C@@H](Cc1ccccc1)C(=O)O`, half-maximal inhibition against Neprilysin [1] (IC50) required 4000 nM.
For the compound `C[C@H](C[C@@H](Cc1ccc(-c2ccccc2)cc1)NC(=O)CC(=O)O)C(=O)O`, the IC50 against Neprilysin [1] is 92 nM.
`C[C@H](C[C@@H](Cc1ccc(-c2ccccc2)cc1)C(=O)NCCC(=O)O)C(=O)O` came in with a 50% inhibitory concentration (IC50) on Neprilysin [1] of 41 nM.
As for `CCCC[C@H](C[C@@H](Cc1ccc(-c2ccccc2)cc1)C(=O)NCCC(=O)O)C(=O)O`, the IC50 at Neprilysin [1] was 66 nM. Compared with the last compound, the IC50 is about 1.6-fold higher.
Same read-out and setting: to `C[C@H](C[C@@H](Cc1ccc(-c2ccccc2)cc1)NC(=O)CCCCC(=O)O)C(=O)O` belongs 324 nM.
In the case of `O=C(O)CCNC(=O)[C@@H](CCC(=O)O)Cc1ccc(-c2ccccc2)cc1`, the IC50 against Neprilysin [5] is 155 nM; against Neprilysin [1], 155 nM; against Neprilysin [4], 0.7 nM.

The record behind these values is ChEMBL document CHEMBL1128359, “Dicarboxylic acid dipeptide neutral endopeptidase inhibitors” (J Med Chem, 1995).
